We go through three compounds from ChEMBL document CHEMBL4196091 (Eur J Med Chem, 2018).

Activity calls are given as the source filed them. The calls are words filed in the database; no cut-off is given here.

The subject of data set [1] is A549. The data set is described as follows: Antiproliferative activity against human A549 cells after 2 days by MTT assay. Type of data set: functional, cell-based. As to conditions: A549, 48 h. (Formazan colour is commonly taken as a measure of viable cells.)
Data set [2] in a line: Selectivity index, ratio of IC50 for HEK293 cells to IC50 for human A549 cells. The note with it: HEK293 cells versus A549 cells.
For data set [3], the system named is HT-29. Description: Antiproliferative activity against human HT-29 cells after 2 days by MTT assay. Type of data set: functional, cell-based. The note with it: HT-29, 48 h.
Data set [4] can be described thus: Selectivity index, ratio of IC50 for HEK293 cells to IC50 for human MCF7 cells. As to conditions: HEK293 cells versus MCF7 cells.
The subject of a further data set is HEK293. The data set is described as follows: Antiproliferative activity against HEK293 cells after 2 days by MTT assay. The note with it: Homo sapiens, HEK293, 48 h. Type of data set: ADME, cell-based.
Data set [5] in a line: Selectivity index, ratio of IC50 for HEK293 cells to IC50 for human HT-29 cells. As to conditions: HEK293 cells versus HT-29 cells.
The next data set has as its system MCF7. The data set is described as follows: Antiproliferative activity against human MCF7 cells after 2 days by MTT assay. It is filed as functional, cell-based. The note with it: MCF7, 48 h.
For data set [6], the system named is HT-29. The data set is described as follows: Downregulation of c-Myc gene expression in human HT-29 cells assessed as c-Myc mRNA level at 30 nM after 48 hrs by RT-PCR method (reference value: 100%). It is filed as functional. An outline of the steps:
(§1)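 HT-29 cells were taken at 70–80% confluence and seeded at 1.5 x 10^5 per well. After 24 h they were exposed to compound for 48 h. Total RNA was isolated and TaqMan RT-qPCR run for VEGF-A, c-MYC and hTERT, normalized to β-actin. Expression is given as percent of DMSO control, with at least three measurements and one-sample t-tests.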

The subject of data set [7] is HT-29. The data set is described as follows: Downregulation of hTERT gene expression in human HT-29 cells assessed as hTERT mRNA level at 30 nM after 48 hrs by RT-PCR method (reference value: 100%). Type of data set: functional. An outline of the steps: as §1
The subject of data set [8] is HT-29. The data set is described as follows: Downregulation of VEGF gene expression in human HT-29 cells assessed as VEGF mRNA level at 30 nM after 48 hrs by RT-PCR method (reference value: 100%). It is filed as functional. The gist of the method:
as §1

In data set [9] the test system is HT-29. The data set is described as follows: Inhibition of VEGF protein secretion in human HT-29 cells assessed as VEGF protein level at 30 nM after 48 hrs by ELISA (reference value: 100%). Type of data set: functional. Also noted: scale not given: the % may be the effect or the level left. (ELISA stands for enzyme-linked immunosorbent assay.)
The subject of data set [10] is A549. Description: Cell cycle arrest in human A549 cells assessed as accumulation at sub-G0 phase at 20 nM after 24 hrs by propidium iodide staining based flow cytometry (reference value: 2 +/- 1%). Type of data set: functional. An outline of the steps: (§2)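 A549 cells maintained in DMEM (1 g/L glucose, 2 mM glutamine, penicillin/streptomycin/amphotericin B, 10% FBS) and treated for 24 h. Cells were then fixed, RNase-treated and stained with propidium iodide. DNA content was measured by flow cytometry to give cell-cycle phase distribution, including a sub-G1 peak. Data are means (±SD) of two experiments.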
Background: In flow cytometry, cells or beads pass a laser one at a time.

Data set [11] concerns A549. Description: Cell cycle arrest in human A549 cells assessed as accumulation at S phase at 20 nM after 24 hrs by propidium iodide staining based flow cytometry (reference value: 15 +/- 6%). It is filed as functional. An outline of the steps:
as §2

Data set [12] has as its system A549. Description: Cell cycle arrest in human A549 cells assessed as accumulation at G2/M phase at 3 nM after 24 hrs by propidium iodide staining based flow cytometry. Type of data set: functional. An outline of the steps:
as §2

Data set [13] has as its system A549. The data set is described as follows: Cell cycle arrest in human A549 cells assessed as accumulation at G2/M phase at 20 nM after 24 hrs by propidium iodide staining based flow cytometry (reference value: 11 +/- 4%). It is filed as functional. The gist of the method:
as §2

In data set [14] the test system is HT-29. The data set is described as follows: Downregulation of c-Myc gene expression in human HT-29 cells assessed as c-Myc mRNA level at 5 nM after 48 hrs by RT-PCR method (reference value: 100%). Type of data set: functional. An outline of the steps:
as §1

In data set [15] the test system is A549. Description: Cell cycle arrest in human A549 cells assessed as accumulation at G0/G1 phase at 20 nM after 24 hrs by propidium iodide staining based flow cytometry (reference value: 73 +/- 3%). It is filed as functional. An outline of the steps: as §2
Data set [16] has as its system HT-29. The data set is described as follows: Downregulation of hTERT gene expression in human HT-29 cells assessed as hTERT mRNA level at 5 nM after 48 hrs by RT-PCR method (reference value: 100%). Type of data set: functional. The gist of the method:
as §1

Data set [17] deals with HT-29. Description: Inhibition of VEGF protein secretion in human HT-29 cells assessed as VEGF protein level at 5 nM after 48 hrs by ELISA (reference value: 100%). Also noted: scale not given: the % may be the effect or the level left. Type of data set: functional.
The test system of data set [18] is HT-29. Description: Downregulation of VEGF gene expression in human HT-29 cells assessed as VEGF mRNA level at 5 nM after 48 hrs by RT-PCR method (reference value: 100%). Type of data set: functional. An outline of the steps: as §1

By IC50 is commonly meant the concentration at which inhibition is half-maximal. As for `CCCCCc1ccc(C(=O)N[C@H]2CCc3cc(OC)c(OC)c(OC)c3-c3ccc(OC)c(=O)cc32)cc1`, the IC50 in the data set on A549 [1] came to 1.27 nM; with HT-29 [3], 4.2 nM; with HEK293, 1.6 nM; in the data set with MCF7 it was 5.8 nM. Besides, the selectivity ratio in data set [2] is 1.3; in data set [4] it was 0.3; in [5], 0.4.
With `COc1cc2c(c(OC)c1OC)-c1ccc(OC)c(=O)cc1[C@@H](NC(=O)c1ccc(C(C)(C)C)cc1)CC2`, the IC50 with A549 [1] stood at 36 nM; with HT-29 [3], 32.7 nM; in the data set with HEK293, 58 nM; with MCF7 it was 24 nM. Further, the Activity was 82% in the data set on HT-29 [6], greater than 100% in the data set on HT-29 [7], 73% in the data set on HT-29 [8] and 61% in the data set on HT-29 [9].
Regarding `COc1cc2c(c(OC)c1OC)-c1ccc(OC)c(=O)cc1[C@@H](NC(=O)c1ccccc1Br)CC2`, the Activity in the data set with A549 [10] was 4%; with A549 [11] it was 22%; in the data set with A549 [13], 47%; in the data set on HT-29 [14] it was 50%; in the data set with A549 [15], 27%; in the data set with HT-29 [16], 88%. In addition, the Activity with HT-29 [17] came to 80%; in the data set on HT-29 [18], 57%. The IC50 was 13 nM in the data set with A549 [1], 5.8 nM in the data set on HT-29 [3], 8.5 nM in the data set on HEK293 and 7.6 nM in the data set with MCF7. In addition, the outcome in the data set with A549 [12] was Active.
